Results on 8 molecules are retold here after ChEMBL document CHEMBL1145421, “Discovery of novel antitumor antimitotic agents that also reverse tumor resistance” (J Med Chem, 2007).

Active and inactive are the calls of the source. The rule behind the calls is not given here.

The subject of assay [1] is HL-60. As to the kind of experiment: Cell cycle arrest in HL60 cells assessed as accumulation in S phase at 200 nM. Format: functional, Homo sapiens. Put shortly: (§1)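 HL-60 cells exposed 24 or 48 h to drug or ethanol vehicle. Nuclei prepared by detergent-trypsin method: citrate/sucrose/DMSO buffer, trypsin, then trypsin inhibitor plus RNase A, then propidium iodide with spermine, 30 min at 4 °C. Filtered, resuspended, DNA content measured by flow cytometry. Percentages given for G0/G1, S and G2/M. Mean ± SEM.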

For assay [2], the system named is MCF7. As to the kind of experiment: Growth inhibition of Pgp deficient MCF7 cells expressing MRP1. The assay is classed as functional, cell-based. As to conditions: Homo sapiens. In a few lines:
(§2)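 NCI/ADR (Pgp-overexpressing) or MCF-7/VP (MRP1-expressing, Pgp-negative) cells were seeded at about 15% confluency and allowed to attach for 24 h. They were then exposed for 48 h to varying compound concentrations, limited by solubility, without added vinca drug. Survival was read by sulforhodamine B binding against ethanol solvent controls. Each value is the mean of three equally treated wells.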

Assay [3] in a line: Growth inhibition of Pgp deficient MCF7/VP cells expressing MRP1. The assay is classed as functional, cell-based. As to conditions: Homo sapiens. In a few lines: as §2
The nature of assay [4]: Growth inhibition of NCI/ADR cells expressing Pgp/MRP1. Format: functional, cell-based. The settings on record: Homo sapiens, NCI/ADR-RES. In a few lines:
as §2

For assay [5], the system named is HL-60. As to the kind of experiment: Cell cycle arrest in HL60 cells assessed as accumulation in G0/G1 phase at 200 nM. Format: functional, Homo sapiens. Put shortly:
as §1

The subject of assay [6] is HL-60. As to the kind of experiment: Cell cycle arrest in HL60 cells assessed as accumulation in […] phase at 200 nM. Format: functional, Homo sapiens. Put shortly: as §1
Assay [7] is described as follows: Cytotoxicity against MRP1 overexpressing human MCF7/VP cells after 48 hrs by SRB binding assay. Format: functional, cell-based. Put shortly: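 MCF-7/VP (MRP1-expressing, Pgp-negative) cells seeded at ~15% confluency and allowed 24 h to attach. Exposed 48 h to graded concentrations without vincristine. Survival measured by SRB binding versus ethanol controls.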

The nature of assay [8]: Cytotoxicity against Pgp overexpressing human NCI/ADR cells after 48 hrs by SRB binding assay. The assay is classed as functional, cell-based. As to conditions: NCI/ADR-RES. Put shortly: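 NCI/ADR (Pgp-overexpressing) cells seeded at ~15% confluency and allowed 24 h to attach. Exposed 48 h to graded concentrations, as solubility allowed, without vinblastine. Survival measured by sulforhodamine B binding as % decrease in SRB binding versus ethanol-vehicle controls, mean of three wells per condition.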

Assay [9] concerns MCF7. The experiment in a line: Cytotoxicity against human MCF7 cells after 48 hrs by SRB binding assay. Format: functional, cell-based. As to conditions: MCF7, 48 h. Put shortly: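 Drug-sensitive MCF-7 cells seeded at ~15% confluency and allowed 24 h recovery. Exposed 48 h to graded concentrations. Survival measured by SRB binding as % decrease versus ethanol-vehicle controls, mean of triplicate wells.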

Assay [10] in a line: Cytotoxicity against human T24 cells after 48 hrs by SRB binding assay. The assay is classed as cell-based. As to conditions: T-24, 48 h.
In assay [11] the test system is HL-60. As to the kind of experiment: Cell cycle arrest in HL60 cells assessed as accumulation in […] phase at 80 nM. Format: functional, Homo sapiens. In a few lines: as §1
A further assay has as its system A10. The experiment in a line: Induction of microtubule loss in rat A10 cells at 5 uM after 24 hrs. Format: functional, cell-based.
The subject of assay [12] is HL-60. The experiment in a line: Cell cycle arrest in HL60 cells assessed as accumulation in G0/G1 phase at 80 nM. The assay is classed as functional, Homo sapiens. In a few lines: as §1
Assay [13] deals with HL-60. As to the kind of experiment: Cell cycle arrest in HL60 cells assessed as accumulation in S phase at 80 nM. The assay is classed as functional, Homo sapiens. Put shortly:
as §1

In a further assay the test system is NCI/ADR. The experiment in a line: Inhibition of P-glycoprotein activity assessed as increase in accumulation of [3H]vinblastine in NCI/ADR cells. Format: cell-based. The settings on record: Homo sapiens.
For assay [14], the system named is HL-60. The experiment in a line: Cell cycle arrest in HL60 cells assessed as accumulation in […] phase at 600 nM. Format: functional, Homo sapiens. Put shortly: as §1
In assay [15] the test system is HL-60. As to the kind of experiment: Cell cycle arrest in HL60 cells assessed as accumulation in G0/G1 phase at 600 nM. The assay is classed as functional, Homo sapiens. In a few lines:
as §1

Assay [16] concerns HL-60. As to the kind of experiment: Cell cycle arrest in HL60 cells assessed as accumulation in S phase at 600 nM. The assay is classed as functional, Homo sapiens. In a few lines: as §1

Take `CC(=O)O[C@H]1C(=O)[C@@]2(C)[C@H]([C@H](OC(=O)c3ccccc3)[C@]3(O)C[C@H](OC(=O)[C@H](O)[C@@H](NC(=O)c4ccccc4)c4ccccc4)C(C)=C1C3(C)C)[C@]1(OC(C)=O)CO[C@@H]1C[C@@H]2O` [PACLITAXEL]: the Activity is given as 22.2% with HL-60 [1], 67.3% with HL-60 [5] and 10.5% with HL-60 [6]. The IC50 in the assay with MCF7 [2] stood at 0.0025 µM; in assay [3], 0.0028 µM; in assay [4], 2.7 µM.
Consider `COc1ccc(CCc2cn(Cc3ccccc3)c3nc(N)nc(C)c23)cc1`, for which the IC50 was 22.7 µM in [7], 21.7 µM in assay [8], 13 µM in the assay on MCF7 [9] and 31.7 µM in assay [10].
`CC[C@]1(O)C[C@H]2CN(CCc3c([nH]c4ccccc34)[C@@](C(=O)OC)(c3cc4c(cc3OC)N(C=O)[C@H]3[C@@](O)(C(=O)OC)[C@H](OC(C)=O)[C@]5(CC)C=CCN6CC[C@]43[C@@H]65)C2)C1` [VINCRISTINE]: the IC50 came out at 0.0006 µM in the assay with MCF7 [2], 0.0093 µM in [3] and 0.1 µM in assay [4].
Turning to `CC[C@]1(O)C[C@@H]2CN(CCc3c([nH]c4ccccc34)[C@@](C(=O)OC)(c3cc4c(cc3OC)N(C)[C@H]3[C@@](O)(C(=O)OC)[C@H](OC(C)=O)[C@]5(CC)C=CCN6CC[C@]43[C@@H]65)C2)C1` [VINBLASTINE], the Activity was 10.1% with HL-60 [11], 83.3% in the assay on HL-60 [12] and 6.6% in the assay with HL-60 [13]. Also, the result in the assay on A10 was Active. For the same molecule, the figures for the IC50 (with MCF7 [2]; in assay [3]; in assay [4]) were 0.0028 µM, 0.003 µM and more than 0.375 µM, respectively.
With `COc1cccc(CCc2cn(Cc3ccccc3)c3nc(N)nc(C)c23)c1`, the IC50 in assay [7] amounted to 22 µM; in [8], 5.7 µM; with MCF7 [9] it was 8 µM; in [10] it was 25 µM.
Turning to `COc1ccccc1CCc1cn(Cc2ccccc2)c2nc(N)nc(C)c12`, the IC50 in [7] was determined as 2.6 µM; in assay [8], 2.7 µM; with MCF7 [9], 2.3 µM; in assay [10] it was 2.5 µM. Further, the Activity result in the assay with NCI/ADR is “Dose-dependent effect”.
For `COc1cc2c(c(OC)c1OC)-c1ccc(OC)c(=O)cc1[C@@H](NC(C)=O)CC2` [COLCHICINE], the Activity in the assay with HL-60 [14] is 11.9%; in the assay on HL-60 [15] it was 84.1%; with HL-60 [16] it was 4%.
`Cc1nc(N)nc2c1c(CCc1ccccc1)cn2Cc1ccccc1`: the IC50 is 18.3 µM in assay [7], 18.2 µM in assay [8], 10.7 µM in the assay with MCF7 [9] and 12.7 µM in assay [10].
